In brackets after ≈: the same amount, converted by molar mass.

The subject of data set [1] is Mycobacterium tuberculosis variant bovis BCG. Description: Antimycobacterial activity against Mycobacterium bovis BCG Pasteur with pMV261 vector. Format: functional. Summed up:
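Agar MIC on Middlebrook 7H9 or 7H11 with OADC (ADC substituted for isoxyl-type drugs) plus graded drug levels; serial 10-fold dilutions of actively growing culture plated, incubated 37°C for 10–14 days; MIC = lowest concentration blocking 99% of growth. Recombinant Pasteur strains selected with 25 μg/ml kanamycin; ethR::hyg mutant carries a hygromycin-marked transposon in ethR.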

Data set [2] is described as follows: Drug metabolizing activity of Mycobacterium bovis BCG recombinant ethA expressed in Escherichia coli. Format: ADME. Conditions: mycobacterium tuberculosis variant bovis bcg. Summed up: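 N-terminal His6-tagged EthA expressed in E. coli (1 mM IPTG, 22°C, 24 h), Ni2+ affinity-purified with bound FAD. Drug incubated at 37°C for 1 h in 50 mM Tris-HCl pH 7.4, 100 mM KCl, 200 μg/ml BSA, 4 mM NADPH, 8 μg EthA.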

On to `COc1ccc(/C(C)=N/NC(N)=S)cc1`, for which the MIC in data set [1] turned out to be 0.25 µg/mL (≈ 1.12 µM).

With `NC(=S)N/N=C/c1cccnc1` [NICOTHIAZONE], 10 µg/mL (≈ 55.5 µM) was the least that counted as inhibitory in data set [1] (MIC). In the case of `CC(C)CCSc1ccc(NC(=S)Nc2ccc(SCCC(C)C)cc2)cc1`, the MIC in data set [1] is 40 µg/mL (≈ 92.4 µM). Also, in data set [2], the Activity is 7.37 µmol/min/mg. Consider `CCc1cc(C(N)=S)ccn1` [ETHIONAMIDE], for which the MIC in data set [1] is 2 µg/mL (≈ 12 µM). For `CC(=O)Nc1ccc(/C=N/NC(N)=S)cc1` [AMITHIOZONE], 0.5 µg/mL (≈ 2.12 µM) was the least that counted as inhibitory in data set [1] (MIC). Take `CC(C)CCOc1ccc(NC(=S)Nc2ccc(OCCC(C)C)cc2)cc1` [TIOCARLIDE]: it took 0.25 µg/mL (≈ 0.624 µM) to inhibit growth in data set [1] (MIC). Also, the Activity in data set [2] amounted to 7.56 µmol/min/mg.

Source of the values: ChEMBL document CHEMBL1142097, “EthA, a common activator of thiocarbamide-containing drugs acting on different mycobacterial targets” (Antimicrob Agents Chemother, 2007).
